Only some compounds are listed: those with a hit (about 1.8% of all), similar ones and a draw of the others.
ARNT TACC3 PPI: disruptors of ARNT/TACC3 protein interaction, primary screen, biochemical, AlphaScreen, single concentration. AlphaScreen His-ARNT PAS-B/GST-TACC3 binding, luminescence; TACC3 fragment carries E629A point mutation. inhibition, % at 9.99 µM. actives 0.66% (n = 390,000);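 active = mean inhibition of replicates at least 50% and at least half of replicates each reaching 50%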;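 also: 0% = complete ARNT plus TACC3 wells and 100% = ARNT alone without TACC3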
CAL PDZ FP-1: CAL PDZ peptide-binding inhibitors, primary screen, biochemical, fluorescence polarization, Cer-tagged CAL PDZ, HTS. Golgi-associated PDZ and coiled-coil motif-containing protein (Homo sapiens), Q9HD26. purified CAL PDZ, TMR-peptide fluorescence polarization, 1 h. inhibition, % at 20 µM. actives 0.02% (n = 330,000);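 active = highest replicate inhibition of at least 40%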;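 also: plate controls were DMSO neutral control wells for no effect and unlabeled competitor peptide control wells for full effect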
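material = purified tagged CAL PDZ domain construct (CerCALP) | compound dosing = 20 µM, one dose | times = 1 h at RT | measured by = fluorescence polarization from S- and P-plane intensities, G-factor corrected | read-out = inhibition from polarization loss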
DDE Tn7 FP inh: inhibitors of Tn7 peptide binding to fibrin DD(E), primary screen, biochemical, fluorescence polarization, human fibrin, Tn7 probe; AID 720508, 2013; inhibition, % at 8.3 µM; actives 0.13% (n = 370,000); FP displacement of FITC-Tn7 peptide from fibrin DD(E); 0% = median of compound wells per plate; Fibrinogen beta chain (Homo sapiens), P02675;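 active = inhibition above the mean of compounds falling within the control limits plus 3 SD of them, cut at about 14% in these data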;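 also: 0% = plate median of compound wells and 100% = 10 µM Aha-Tn7 peptide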
Target sequence (P02675 whole entry, looked up): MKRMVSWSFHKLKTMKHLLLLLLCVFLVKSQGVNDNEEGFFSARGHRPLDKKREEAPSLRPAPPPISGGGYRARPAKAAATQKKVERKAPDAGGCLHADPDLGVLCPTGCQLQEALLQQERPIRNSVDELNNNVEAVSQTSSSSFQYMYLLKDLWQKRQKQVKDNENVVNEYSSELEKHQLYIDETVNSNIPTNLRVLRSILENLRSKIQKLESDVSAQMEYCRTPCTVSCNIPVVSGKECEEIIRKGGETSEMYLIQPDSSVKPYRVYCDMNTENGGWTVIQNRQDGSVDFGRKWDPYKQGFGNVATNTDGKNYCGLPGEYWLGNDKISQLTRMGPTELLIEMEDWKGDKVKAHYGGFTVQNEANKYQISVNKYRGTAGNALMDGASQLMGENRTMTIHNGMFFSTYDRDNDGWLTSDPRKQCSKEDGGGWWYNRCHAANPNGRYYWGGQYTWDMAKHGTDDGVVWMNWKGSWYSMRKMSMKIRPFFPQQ
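Assay system: Fibrin-DD(E) protein isolated from polymerized human fibrin clots; read-out basis: percent inhibition; medium: Tris/NaCl/CaCl2 buffer, pH 7.8; signal: FP measurement; incubation: 10 min plus 3 h, room temperature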
DDE Tn6 FP inh: inhibitors of Tn6 peptide binding to fibrin DD(E), primary screen, biochemical, fluorescence polarization, human fibrin, Tn6 probe | actives 0.21% (n = 370,000) | Fibrin DD(E) TRITC-Tn6 fluorescence polarization displacement | inhibition, % at 8.3 µM | AID 720509, 2013;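 active = inhibition above a per-campaign cutoff: mean of compounds within control limits plus 3 SD, cut at about 15% in these data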;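 also: 0% = median of all compound wells on the plate and 100% = blocking peptide control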
CAL PDZ FP-2: untagged CAL PDZ binding inhibitors, primary screen, biochemical, fluorescence polarization, HTS | Golgi-associated PDZ and coiled-coil motif-containing protein (Homo sapiens), Q9HD26 | purified CAL PDZ, TMR-peptide fluorescence polarization, 1 h | inhibition, % at 24.9 µM | actives 0.92% (n = 300,000);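 active = mean inhibition of at least 30% with at least half of replicates also reaching 30%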;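 also: 0% = DMSO neutral control and 100% = excess unlabeled competitor peptide PRC23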
GRK2 aptamer HTS: compounds blocking aptamer binding on GRK2 – biochemical, human GRK2, bead flow cytometry, HTS, primary screen; Beta-adrenergic receptor kinase 1 (Homo sapiens), P25098; FAM-aptamer displacement from GRK2; inhibition of aptamer binding, % at 10 µM; actives 0.59% (n = 330,000); AID 488847, 2010;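 active = inhibition of aptamer binding above 40%, roughly 3 SD of noise, on plates passing a quality check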;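 also: median bead fluorescence of bound FAM aptamer so fluorescent compounds give negative values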
GRK2 CP1: GRK2 aptamer-displacing inhibitors, retest, confirmation, biochemical, cherry pick 1, bead flow cytometry; shares compounds with GRK2 aptamer HTS; aptamer displacement, % at 10 µM; bead-bound GRK2, FAM-aptamer displacement; actives 4% (n = 2,000);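 active = aptamer displacement above 40%, near three times the noise of non-fluorescent compounds, on plates passing quality checks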;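 also: negative values mostly reflect intrinsic compound fluorescence rather than true enhancement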
Aptamer quench SP: counter-screen for GRK2 aptamer inhibitors: fluorescent aptamer quenchers | shares compounds with GRK2 aptamer HTS | Carboxyfluorescein RNA aptamer on beads, flow cytometry quenching; hits give low values | fluorescence response (% of DMSO), % at 10 µM | 2,000 tested, under 10 active | AID 504580;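 active = compounds that quench the bead-bound fluorescent RNA probe, cutting fluorescence to under half of the solvent control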;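 also: counterscreen run without GRK2 so only probe quenching by compound is measured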
GRK2 confirm 2: GRK2 aptamer-displacing inhibitors, hit retest, confirmation, biochemical, cherry pick 2, bead flow cytometry. bead-bound GRK2, FAM-aptamer displacement. shares compounds with GRK2 aptamer HTS. inhibition of aptamer binding, % at 10 µM. AID 504782, 2011. 360 tested, under 10 active;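 active = inhibition of aptamer binding above 40%, about triple the noise seen with nonglowing compounds, on plates passing quality control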;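 also: negative values mostly come from compounds that fluoresce themselves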
FAM quench CP2: aptamer fluorescence quenching in GRK2 counter-screen. AID 588494. carboxyfluorescein RNA aptamer beads, flow cytometry quenching; hits give low values. fluorescence response vs DMSO, % at 10 µM. shares compounds with GRK2 aptamer HTS. 360 tested, under 10 active;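 active = response vs DMSO under 50%, meaning signal dropped by over half, treated as fluorescence quencher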;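 also: labelled aptamer on streptavidin beads without GRK2 as a quench counter-screen; 100% = bead fluorescence of DMSO wells and lower means quenching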
Starred values were filed as active, the others as inactive.

CCC1Oc2ccccc2N(CC(=O)NCCCN2CCCCC2C)C1=O (stereo not drawn) was read as ARNT TACC3 PPI -4.0, CAL PDZ FP-1 1.3, DDE Tn7 FP inh 0.8, DDE Tn6 FP inh 0.5, CAL PDZ FP-2 -1.9, GRK2 aptamer HTS 61.0*, GRK2 CP1 -8.8 and Aptamer quench SP 111.2.
`C/C=C(\C)C(=O)Nc1cccc(C2=NOC3(C2)C[C@@H](C(N)=O)N(C(=O)c2ccccc2C(=O)c2ccccc2)C3)c1` (stereo partly drawn) gave ARNT TACC3 PPI -9.8, CAL PDZ FP-1 -0.6, DDE Tn7 FP inh -5.3, DDE Tn6 FP inh 2.6, CAL PDZ FP-2 -1.0 and GRK2 aptamer HTS 5.0.
COc1ccccc1N1CCN(C(=O)CSc2nc3ccccc3[nH]2)CC1 was read as ARNT TACC3 PPI -2.2, CAL PDZ FP-1 -0.4, DDE Tn7 FP inh 2.8, DDE Tn6 FP inh 1.9, CAL PDZ FP-2 7.5, GRK2 aptamer HTS 96.0*, GRK2 CP1 -27.7 and Aptamer quench SP 103.4.
Screening O=C(CCSc1nnc(-c2ccncc2)o1)Nc1ccccc1 returned ARNT TACC3 PPI -4.3, CAL PDZ FP-1 -1.2, DDE Tn7 FP inh 0.7, DDE Tn6 FP inh 1.4, CAL PDZ FP-2 -3.0 and GRK2 aptamer HTS 1.0.
For COc1ccc(Cl)cc1N(CC(=O)Nc1ccccc1C(=O)NCc1ccco1)S(C)(=O)=O the results were ARNT TACC3 PPI -4.0, CAL PDZ FP-1 -1.6, DDE Tn7 FP inh 3.8, DDE Tn6 FP inh -4.4, CAL PDZ FP-2 4.5, GRK2 aptamer HTS 20.0, GRK2 CP1 -0.4 and Aptamer quench SP 100.9.
For CN(C(=O)c1ccccc1C(=O)OCC(=O)c1ccccc1)c1ccccc1 the results were ARNT TACC3 PPI 4.3, CAL PDZ FP-1 -0.4, DDE Tn7 FP inh -1.1, DDE Tn6 FP inh 0.7, GRK2 aptamer HTS 75.0*, GRK2 CP1 -17.7 and Aptamer quench SP 97.7.
Screening CCOc1ccc(Oc2ccc(NC(=O)[C@@H](NC(N)=O)[C@@H](C)CC)cc2)cc1 returned ARNT TACC3 PPI -1.5, CAL PDZ FP-1 0.0, DDE Tn7 FP inh -0.3, DDE Tn6 FP inh 3.3, CAL PDZ FP-2 -2.9, GRK2 aptamer HTS 96.0*, GRK2 CP1 5.8 and Aptamer quench SP 98.4.
For O=C(C[C@H]1C=C[C@@H](NC(=O)c2ccncc2)[C@@H](CO)O1)NCCc1ccncc1 the results were ARNT TACC3 PPI -6.3.
Cc1ccc(/C=C2/N=C(c3ccccc3)NNC2=O)cc1 was read as DDE Tn7 FP inh -3.9, DDE Tn6 FP inh -2.0, GRK2 aptamer HTS 93.0*, GRK2 CP1 -1.6 and Aptamer quench SP 97.6.
